From PubChem
SUMO HTRF inh – inhibitors of human SUMOylation (UBC9) | P63279 | HTRF SUMOylation assay, SAE1/SAE2 + UBC9, in vitro | inhibition, % at 35 µM | 290,000 compounds, 0.36% hits; in the data active means inhibition above about 50%, passing the limit was not always enough
Target sequence (P63279 whole entry, looked up): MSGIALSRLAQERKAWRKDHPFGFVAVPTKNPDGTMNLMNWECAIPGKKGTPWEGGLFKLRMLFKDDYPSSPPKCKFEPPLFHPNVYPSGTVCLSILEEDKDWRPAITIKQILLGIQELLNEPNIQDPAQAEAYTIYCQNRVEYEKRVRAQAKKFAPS
VIM-2 inhibitor – blocks Pseudomonas aeruginosa VIM-2 metallo-beta-lactamase; inhibition, % at 5.6 µM; 290,000 compounds, 0.89% hits; AID 1527; purified VIM-2, nitrocefin hydrolysis, epi-absorbance fluorescence;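 active means inhibition above the mean of all tested compounds plus 3 SD, cutoff set per screening run, cut at about 7.5% in these data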;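 further: red hydrolysis product quenches plate fluorescence so inhibitors raise well fluorescence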
DNA FID counter – counter-screen for HCV NS3 helicase inhibitors: DNA intercalator displacement | DNA fluorescent intercalator displacement, fluorescence | inhibition, % at 7.9 µM | 290,000 compounds, 0.17% hits | AID 1845; in the data active means inhibition above about 37%;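 further: higher means more ethidium bromide displaced from hairpin DNA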
NALP1 yeast inh – blocks the NALP1 inflammasome reconstituted in yeast | S. cerevisiae NALP1/ASC/caspase-1 growth, X-gal OD620, 72 h | inhibition, % at 10 µM | AID 2071 | 280,000 compounds, 0.61% hits; in the data active means inhibition mostly above about 24%, no sharp cut-off; inactive means mostly below about 32%
Mot1-301 SUMO – inhibitors of SUMOylation pathway: yeast Mot1-301 growth rescue; 320,000 compounds, 1% hits; AID 2716; growth rescue, % at 18.8 µM; S. cerevisiae Mot1-301 growth rescue, ATP luminescence, 38.5C; percent above DMSO median, 100 means doubled;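 active means every valid replicate shows activation above 250% relative to neutral control wells; inactive means the rest, any valid replicate at or below 250%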
IMP-1 inhibitor – inhibitors of Pseudomonas aeruginosa IMP-1 metallo-beta-lactamase; purified IMP-1, nitrocefin hydrolysis, epi-absorbance fluorescence; inhibition, % at 5.6 µM; 290,000 compounds, 0.45% hits; AID 1556;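 active means inhibition above the mean plus 3 SD of all compounds in the same screening run, cut at about 4.5% in these data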
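System: purified IMP-1 / Input: IMP-1 dispensed at 0.2 nM / Medium: 50 mM HEPES pH 7.1, 50 µM ZnSO4, 0.05% Brij 35 / Timing: 15 min enzyme–compound preincubation, then 25 min nitrocefin reaction, 25 °C / Technique: plate fluorescence quenching by hydrolysis product, ex 480/em 530 nm / Repeats: singlicate testing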
Each line names hits and unclear results; the compound was inactive in the other large screens. In the library only some 2.9% were active in any assay of this set; here they are far more common.

Clc1cc(Cl)c(-c2cc(Cl)c(Cl)cc2Cl)cc1Cl	none (no result: SUMO HTRF inh, VIM-2 inhibitor, DNA FID counter, NALP1 yeast inh, IMP-1 inhibitor)
CN1CCN(c2ccc3nccnc3c2)CC1	SUMO HTRF inh 58
CCOC(=O)C1=CC(=C2C(=O)N(CC)C(=S)N(CC)C2=O)c2ccccc2O1	IMP-1 inhibitor 6.2
CN1C2CCC1CC(OC(=O)c1ccc(Cl)cc1)C2 (centres undefined)	none
CCCCn1c(N)c(C(=O)NCCN2CCOCC2)c2nc3ccccc3nc21	none
O=[N+]([O-])c1ccc(N2CCNCC2)cc1NC1CC1	none
COC(=O)C1=C(c2ccc(S(C)(=O)=O)cc2)C[C@@H]2CC[C@H]1N2C(=O)NCc1cccc2ccccc12	none (no result: SUMO HTRF inh, VIM-2 inhibitor, DNA FID counter, NALP1 yeast inh, IMP-1 inhibitor)
O=C(O)c1c[nH]c2ccc(S(=O)(=O)N(CCCl)CCCl)cc12	NALP1 yeast inh 40
Cc1cc(OCc2nn[nH]n2)c2c3c(c(=O)oc2c1)CCCC3	VIM-2 inhibitor 9.0
O=[N+]([O-])c1ccc(NCc2ccccc2)c2nonc12	VIM-2 inhibitor 23, IMP-1 inhibitor 30
CN(C)[C@@H]1C(=O)C(C(N)=O)=C(O)[C@@]2(O)C(=O)C3=C(O)c4c(O)ccc(Cl)c4[C@@](C)(O)C3C[C@@H]12 (some centres undefined)	NALP1 yeast inh 132 (no result: Mot1-301 SUMO)
COCCCn1c(N)c(C(=O)Nc2ccccc2)c2nc3ccccc3nc21	none
O=C(O)c1ccccc1-c1ccc(C=C2C(=O)N(c3ccccc3)C(=S)N(c3ccccc3)C2=O)o1	IMP-1 inhibitor 14
CCN1CCN(c2cc(N3CCCC3)c(F)cc2[N+](=O)[O-])CC1	none
Cc1cc(OCC(=O)NCc2ccc(S(N)(=O)=O)cc2)c2c3c(c(=O)oc2c1)CCC3	VIM-2 inhibitor 9.4
Cn1cccc1CN1CCN(C(=O)COc2ccccc2)CC1	none
CCCCn1c(NS(=O)(=O)c2ccccc2)c(C(=O)OCC)c2nc3ccccc3nc21	SUMO HTRF inh 100
CCOC(=O)c1c(N)n(CCN2CCCCC2)c2nc3ccccc3nc12	VIM-2 inhibitor 7.8
CC(NC1CCCCC1)C(O)C12CC3CC(CC(C3)C1)C2 (centres undefined)	none
C[C@@]1(CO)[C@H](O)CC[C@@]2(C)[C@H]1CC[C@H]1C[C@@H]3C[C@@]12CC[C@]3(O)CO	none
C=CCn1c(O)c(C=Nc2ccc(N(CC)CC)cc2)c(=O)[nH]c1=O	IMP-1 inhibitor 5.3
N=C1c2ccccc2CN1c1ccc(F)c([N+](=O)[O-])c1	none
Cc1ccccc1N1CCN(Cc2ccc3c(c2)OCO3)CC1	none
COc1ccc(C(=O)OC2C[C@H]3CC[C@H](C2)N3C)cc1OC (some centres undefined)	Mot1-301 SUMO 327 (no result: SUMO HTRF inh, VIM-2 inhibitor, DNA FID counter, NALP1 yeast inh, IMP-1 inhibitor)
c1cncc(CNC2CCCC2)c1	NALP1 yeast inh 30
COc1cc2c(cc1OC)-c1c(OC)c(OC)c(OC)c3ccnc(c13)C2=O	VIM-2 inhibitor 9.4
COC(=O)C[C@]1(C(=O)OC)CN(C#N)N(c2ccc(Cl)cc2)C12c1ccccc1-c1ccccc12	Mot1-301 SUMO 412
C=CCOC(=O)COc1cc(C)cc2oc(=O)c3c(c12)CCC3	none
CN1CCc2cc(O)cc3c2[C@H]1Cc1ccc(O)c(O)c1-3	none (no result: SUMO HTRF inh, VIM-2 inhibitor, DNA FID counter, NALP1 yeast inh, IMP-1 inhibitor)
O=C1NC(=O)N(c2ccccc2)C(=O)/C1=C\c1ccc([N+](=O)[O-])s1	SUMO HTRF inh 55 (no result: NALP1 yeast inh)
C[C@H]1C[C@@H](C)C(=O)[C@@H]([C@H](O)CC2CC(=O)NC(=O)C2)C1	NALP1 yeast inh 100, Mot1-301 SUMO 430
Cc1ccc(N2C(=O)NC(=O)/C(=C/c3cnn(-c4ccc(C)cc4)c3)C2=O)cc1	none
CCCCn1c(NC(=O)c2ccc(Br)o2)c(C(=O)OCC)c2nc3ccccc3nc21	SUMO HTRF inh 100
CN1C(=O)NC(=O)/C(=C/c2ccc([N+](=O)[O-])s2)C1=O	none (no result: NALP1 yeast inh)
CCN1C(=O)NC(=O)/C(=C\c2cn(CC(=O)N3CCCCC3)c3ccccc23)C1=O	VIM-2 inhibitor 11
CN1C(=O)CN=C(c2ccccc2Cl)c2cc(Br)ccc21	IMP-1 inhibitor 11
Cc1ccc(N2C(=O)NC(=O)/C(=C/c3ccoc3)C2=O)cc1	SUMO HTRF inh 56 (no result: NALP1 yeast inh, Mot1-301 SUMO)
CN1CCN(c2cc(N3CCCC3)c([N+](=O)[O-])cc2F)CC1	Mot1-301 SUMO 332
